# From PubChem BioAssay
# Calls of active or inactive are those of the source.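 How the source made its calls, unless noted: active means compounds giving at least 50% inhibition in the cell-based MKP-3 phosphatase rescue imaging test; inactive means the rest.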
# How the values were obtained:
# [1] = inhibitors of TNFa-induced NFkB p65 translocation, primary screen, imaging, HUVEC, MLSMR starter and 10KST1 sets (AID 438;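 active means inhibition above 20% together with a positive visual image hit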;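 further: compound added about 3h40 before a 20 min TNFalpha stimulation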;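 on inhibition: signal is the nuclear over cytoplasmic p65 intensity ratio per well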); details: HUVEC TNFa-induced p65 nuclear translocation; cell count: measured here: nuclei count (cytotoxicity indicator), at 2.08 µM; inhibition: at 2 µM, stronger effect = higher value, 0% TNFa-plus-vehicle, 100% no-TNFa wells
# [2] = inhibitors of E-selectin induction by TNFa, primary screen, imaging, HUVEC, immunofluorescence, MLSMR starter and 10KST1 sets (AID 487;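 active means visually confirmed hit in the image check and inhibition above 20%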;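 on inhibition: signal is fraction of cell area covered by stained E-selectin grains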;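 on nuclei count: 100% = median nuclei count of all wells on the same plate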); details: HUVEC TNFalpha-induced E-selectin immunofluorescence imaging, at 2 µM; inhibition: stronger effect = higher value; nuclei count: measured here: cell number, toxicity
# [3] = DUSP6 inhibitors restoring Erk phosphorylation by chemical complementation, primary imaging in DUSP6-transfected HeLa (AID 609); details: HeLa MKP-3 transfected, phospho-Erk imaging KS statistic, at 10 µM, cells stimulated with TPA for 15 min;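 on inhibition: phospho-Erk level distribution per well compared with pooled transfected vehicle control wells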
# [4] = molecular target: Dual specificity protein phosphatase 6 (Homo sapiens) (UniProt Q16828); experiment: as above; details: HeLa MKP-3 transfected, phospho-Erk imaging KS statistic; at 10 µM; stronger effect = higher value; cells stimulated with TPA for 15 min
# Sequence of Dual specificity protein phosphatase 6 (Homo sapiens) (Q16828 whole entry, looked up): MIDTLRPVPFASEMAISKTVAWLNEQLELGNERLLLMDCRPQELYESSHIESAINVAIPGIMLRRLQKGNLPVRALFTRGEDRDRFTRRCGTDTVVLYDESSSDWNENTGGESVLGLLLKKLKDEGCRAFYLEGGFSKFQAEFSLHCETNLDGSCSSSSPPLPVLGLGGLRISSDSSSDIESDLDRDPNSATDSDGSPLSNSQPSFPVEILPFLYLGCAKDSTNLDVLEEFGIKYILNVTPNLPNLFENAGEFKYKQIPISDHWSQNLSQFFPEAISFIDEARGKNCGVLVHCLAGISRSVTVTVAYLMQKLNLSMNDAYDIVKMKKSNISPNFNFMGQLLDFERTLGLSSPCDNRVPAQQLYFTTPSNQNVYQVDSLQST
# [5] = molecular target: Voltage-gated potassium channel subunit beta-2 (Rattus norvegicus) (UniProt P62483); experiment: KvBeta enzyme negative modulators, primary screen, biochemical, NADPH fluorescence (AID 622;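 active means fluorescence slope higher than the sample average by over 3 SD, cut at about -0.22 in these data, passing the limit was not always enough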;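 further: slope of raw intensity against log time taken from 70 to 1610 s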); details: recombinant KvBeta, 4-cyanobenzaldehyde reduction, at 10 µM, stronger effect = higher value
# Sequence of Voltage-gated potassium channel subunit beta-2 (Rattus norvegicus) (P62483 whole entry, looked up): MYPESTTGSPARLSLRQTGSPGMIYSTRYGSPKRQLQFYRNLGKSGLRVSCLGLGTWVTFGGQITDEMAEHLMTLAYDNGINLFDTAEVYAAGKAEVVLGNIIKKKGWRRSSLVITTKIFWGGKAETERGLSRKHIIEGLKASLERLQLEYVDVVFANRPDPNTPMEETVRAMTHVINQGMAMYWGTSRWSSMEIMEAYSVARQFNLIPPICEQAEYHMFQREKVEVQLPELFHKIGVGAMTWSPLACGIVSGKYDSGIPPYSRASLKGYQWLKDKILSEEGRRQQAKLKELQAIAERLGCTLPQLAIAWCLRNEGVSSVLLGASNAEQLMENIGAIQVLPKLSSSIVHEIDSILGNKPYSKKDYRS
# [6] = molecular target: Voltage-gated potassium channel subunit beta-2 (Rattus norvegicus) (UniProt P62483); experiment: KvBeta positive modulators, primary screen, biochemical, NADPH fluorescence (AID 623;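 active means NADPH fluorescence slope more negative than the mean of all samples by about 3 SD, 99.7% confidence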;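 further: fluorescence intensity change per second fitted from 20 to 320 s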); details: Recombinant KvBeta, NADPH fluorescence decrease slope, 10 min; at 10 µM; stronger effect = lower value
# [7] = molecular target: Alpha-2C adrenergic receptor (Homo sapiens) (UniProt P18825); experiment: modulators of alpha2C/GIRK thallium flux, primary screen, cell-based, HEK293 alpha2C/GIRK1/2 (AID 624;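 active means fluorescence slope after compound addition differing from the mean of all screened samples at 99.7% confidence, in either direction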;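 further: slope of fluorescence ratio to pre-addition baseline per second over 15 to 24 s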); details: thallium flux BTC fluorescence, at 10 µM, actives lie on both sides
# Sequence of Alpha-2C adrenergic receptor (Homo sapiens) (P18825 whole entry, looked up): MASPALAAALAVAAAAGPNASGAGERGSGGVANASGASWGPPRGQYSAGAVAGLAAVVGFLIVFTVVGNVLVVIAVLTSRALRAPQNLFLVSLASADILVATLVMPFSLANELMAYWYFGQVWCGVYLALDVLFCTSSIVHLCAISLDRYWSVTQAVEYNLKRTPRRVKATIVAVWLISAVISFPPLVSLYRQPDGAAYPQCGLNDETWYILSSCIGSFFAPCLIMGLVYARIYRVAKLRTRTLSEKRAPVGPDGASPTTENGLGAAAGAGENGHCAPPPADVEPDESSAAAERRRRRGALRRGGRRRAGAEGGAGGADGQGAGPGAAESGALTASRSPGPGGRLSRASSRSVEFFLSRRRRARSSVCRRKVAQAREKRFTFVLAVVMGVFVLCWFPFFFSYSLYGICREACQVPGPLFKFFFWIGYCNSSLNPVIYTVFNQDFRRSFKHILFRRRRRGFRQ
# [8] = inhibitors of larval lipid processing in zebrafish, primary screen, whole organism, PED6 fluorescence, gall bladder and intestine (AID 686;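 active means a full or partial loss of lipid-probe fluorescence in the fish gall bladder, intestine or both, judged by eye; inactive means no fluorescence loss, or compound toxic to the fish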;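 further: larvae 5 to 7 days old with five fish per well; signal comes from phospholipase A2 cleavage of quenched PED6 carried via bile; overnight exposure to compound and PED6 before scoring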); details: Zebrafish larvae PED6 lipid processing, fluorescence scoring; screened at 20 µM (by protocol)
# In short: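 system = live zebrafish larvae aged 5-7 days, whole organism | probe or stimulus = ingested quenched lipid PED6 at 100 nM | doses = 20 µM single dose | timing = overnight exposure | detection = fluorescence microscopy with visual scoring of gall bladder and intestine | read-out = visual per-well fluorescence inhibition score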
# [9] = inhibitors of Chlamydomonas gravitaxis, primary screen, whole organism, Chlamydomonas reinhardtii, WT vs cilia-less mutant, absorbance, 96-well (AID 463189;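 active means inhibition at or above 50% relative to wild type and mutant plate controls; inactive means inhibition below 50%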;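 further: 0% = wild type cc124 cells in DMSO and 100% = ciliumless bld1 mutant cells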); details: OD600 absorbance, 2 days, at 10 µM, stronger effect = higher value
# [10] = measured here: cell density z-score
# [11] = measured here: nuclear c-Myc green intensity z-score
# [12] = measured here: nuclear pErk red intensity z-score, stronger effect = higher value
Structure (SMILES),cell count [1],inhibition [1],inhibition [2],nuclei count [2],"z-score [3, 10]","z-score [3, 11]","z-score [3, 12]",inhibition [4],fluorescence slope [5],NADPH fluorescence slope [6],slope [7],outcome [8],inhibition [9]
Cc1nc(NCc2ccccc2)c(C(N)=O)c2c1COC(C)(C)C2,643,-5.8% (inactive),-17.6% (inactive),192%,0.783,0.565,-0.208,9.39% (inactive),-0.512 (inactive),-7.6e-05 (inactive),0.00486 (inactive),inactive,-5.71% (inactive)
CCN(CC)CCN1C(=O)C(=O)/C(=C(/O)c2ccc(C)cc2)C1c1cccnc1 (centres undefined),390,-0.5% (inactive),-20.8% (inactive),113%,0.619,-0.778,0.527,-5.89% (inactive),-0.426 (inactive),-5.7e-05 (inactive),0.00669 (inactive),inactive,8.05% (inactive)
O=C(O)c1nsc(Cl)c1Cl,628,-18.8% (inactive),39.2% (inactive),170%,-0.315,-1.86,0.801,-6.06% (inactive),-0.386 (inactive),-3.3e-06 (inactive),0.00603 (inactive),inactive,6.17% (inactive)
O=C(O)C1CCCCN1S(=O)(=O)c1cccc2nsnc12 (centres undefined),488,9.4% (inactive),-8.1% (inactive),93.9%,-0.854,0.334,-0.543,-6.06% (inactive),-0.498 (inactive),-3.9e-05 (inactive),0.0076 (inactive),inactive,-16.5% (inactive)
COc1cccc(-c2nc(N3CC(C)CC(C)C3)c3ccccc3n2)c1O (centres undefined),535,-11.7% (inactive),-37.3% (inactive),180%,-0.935,0.42,2.09,-5.26% (inactive),-0.393 (inactive),-2.4e-05 (inactive),0.00414 (inactive),inactive,0.389% (inactive)
CC(=O)N1CCC2(CC1)C(C#N)=C(N)Oc1n[nH]c(C(F)(F)F)c12,509,-9.9% (inactive),-79.8% (inactive),156%,1.26,0.347,-0.954,-1.12% (inactive),-0.349 (inactive),-1.5e-05 (inactive),0.00543 (inactive),inactive,10.5% (inactive)
COc1ccc(C2CC(=O)c3sc(N)nc3C2)cc1 (centres undefined),424,-15.2% (inactive),-328% (inactive),147%,0.261,-0.0796,-0.89,26.6% (inactive),-0.408 (inactive),-1.9e-05 (inactive),0.00734 (inactive),inactive,0.76% (inactive)
CCOC(=O)C1=C(CSc2nc3c(cc2C#N)CN(C)CC3)OC(N)=C(C#N)C1c1ccccc1 (centres undefined),616,-8.1% (inactive),28.8% (inactive),169%,1.95,-0.602,0.371,-5.62% (inactive),-0.384 (inactive),-4.7e-05 (inactive),0.00325 (inactive),inactive,-1.09% (inactive)
Cc1cc(C)nc(NC2=NCC(=O)N2c2cccc(Cl)c2)n1,581,-4.9% (inactive),-200% (inactive),141%,1.05,1.03,-2.43,15.9% (inactive),-0.517 (inactive),-4.2e-05 (inactive),0.00561 (inactive),inactive,-3.6% (inactive)
C=CCOC(=O)C(C#N)c1nc2ccccc2nc1N1CCN(c2ccccc2OCC)CC1 (centres undefined),543,-30.2% (inactive),-94.9% (inactive),165%,-0.552,-0.297,0.325,-11.5% (inactive),-0.494 (inactive),-3.6e-05 (inactive),0.00373 (inactive),inactive,-7.78% (inactive)
N#CC1=C(SCC(=O)c2ccc(Cl)cc2)NC2=C(C(=O)CCC2)C1c1ccco1 (centres undefined),362,-6.1% (inactive),-118% (inactive),147%,1.13,-0.168,-0.867,9.42% (inactive),-0.422 (inactive),-0.000127 (inactive),0.00564 (inactive),active; weak signal in gallbladder and intestine,13.1% (inactive)
O=C(O)CCSc1ccc2ccccc2n1,502,0.3% (inactive),-157% (inactive),135%,1.96,-1.24,-0.378,15.8% (inactive),-0.49 (inactive),-7.2e-05 (inactive),0.00505 (inactive),inactive,9.45% (inactive)
Cc1csc2nc(CSc3nc4ccccc4o3)cn12,402,-8.4% (inactive),-53.8% (inactive),108%,0.0403,1.14,-0.0493,3.56% (inactive),-0.545 (inactive),-5.7e-05 (inactive),0.00434 (inactive),inactive,5.29% (inactive)
